High-throughput results (PubChem)
INS promoter inh – TRM-6 insulin promoter activity inhibition; TRM-6 cells (human fetal islet line), insulin promoter-eGFP reporter, imaging; reporter expression induced with tamoxifen; hit rate 0.9% among 130,000; AID 1273; inhibition, % at 2 µM;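 active = inhibition above the mean plus 3 SD, with well images judged a real hit on visual review, cut at about 60% in these data, passing the limit was not always enough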
Measles CPE – protection of cells from measles virus. hit rate 1.5% among 140,000. protection (pct of control), % at 4 µM. AID 841. Measles virus-infected cells, CPE protection, absorbance; in the data active = protection mostly above about 24%, no sharp cut-off; inactive = mostly below about 26%
Yeast lifespan up – extends the lifespan of yeast. S. cerevisiae growth with nicotinamide, OD615; deaD strain in restrictive glucose medium. inhibition of the nicotinamide effect, % at 10 µM. hit rate 0.68% among 130,000;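 active = inhibition above a set limit, placed 3 SD over the median of all compounds, cut at about 26% in these data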
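System: DeaD-strain S. cerevisiae / Buffer or medium: CSMM-D, restrictive glucose (dextrose) synthetic minimal medium / Probe or stimulus: nicotinamide, 1.5 mM, co-present with compound / Compound: one concentration, 10 µM, DMSO 0.25% / Incubation: 48 h compound exposure at 30 °C, humidified / Technique: optical density (absorbance) at 615 nm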
BB579 growth dn – yeast BB579 growth reduction in restrictive medium; inhibition, % at 10 µM; hit rate 0.51% among 140,000; S. cerevisiae BB579 growth, OD615, 48 h; AID 804;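 active = inhibition above a set limit, 3 SD over the mean compound inhibition, cut at about 44% in these data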
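System: DeaD yeast strain BB579; buffer or medium: CSMM-D dextrose restrictive medium; technique: OD at 615 nm; schedule: 4 h cell preincubation, 48 h compound exposure, 30 °C humidified; doses: single 10 µM dose; controls: amphotericin B 10 µg/mL, positive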
RAM inhibit – inhibitors of the yeast RAM network | inhibition, % at 50 µM | hit rate 1.8% among 190,000 | S. cerevisiae dse1pr::URA3 reporter, 5-FOA growth OD615, 2 d; analog-sensitive cbk1-as2 kinase mutant strain | AID 868;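 active = inhibition above a set limit, 3 SD over mean compound inhibition, cut at about 8.4% in these data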;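 note: inhibition rescues growth on 5-FOA so higher OD means more RAM inhibition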
Mdm2 ligase inh – Mdm2 E3 ligase (human) inhibition; Q00987; cell-based MDM2 ubiquitination luciferase reporter, 2 h; 0 = plate control, 100 = twice control, blank-subtracted; signal enhancement, % at 5 µM; hit rate 0.11% among 210,000; AID 1230;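 active = signal enhancement of 30% or more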;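 note: luminescence tracks abundance of the self-degrading MDM2-luciferase fusion protein; higher signal means inhibition of MDM2 E3 ligase activity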
Target sequence (Q00987 whole entry, looked up, the tested form may be a part): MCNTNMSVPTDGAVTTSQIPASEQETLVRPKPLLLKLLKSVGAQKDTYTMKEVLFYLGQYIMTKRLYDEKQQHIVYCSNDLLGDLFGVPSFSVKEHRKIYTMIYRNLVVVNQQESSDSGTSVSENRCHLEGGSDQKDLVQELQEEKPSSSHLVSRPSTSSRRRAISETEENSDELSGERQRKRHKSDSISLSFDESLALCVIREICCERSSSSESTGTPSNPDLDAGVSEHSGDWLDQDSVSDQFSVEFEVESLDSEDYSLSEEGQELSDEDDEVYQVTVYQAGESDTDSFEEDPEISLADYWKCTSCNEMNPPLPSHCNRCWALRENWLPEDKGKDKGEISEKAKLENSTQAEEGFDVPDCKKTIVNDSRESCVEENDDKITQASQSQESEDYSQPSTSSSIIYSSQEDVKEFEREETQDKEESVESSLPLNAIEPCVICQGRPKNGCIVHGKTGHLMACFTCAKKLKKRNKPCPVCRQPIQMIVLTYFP
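Buffer or medium: Cells held in DMEM | Assay system: Stable mammalian line carrying autodegrading MDM2–luciferase fusion reporter | Quantity: 2000 cells/well | Times: 4 h settle plus 2 h compound, 37 °C | Doses: One concentration, 5 µM, with 0.2% DMSO | Technique: Luminescence with SteadyLite reagent, 15 min at room temperature | Benchmarks: Plate controls and plate blanks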
Numbers stand for hits; 0 = inactive; ? = inconclusive; - = no result given. Sampled rows, rich in hits. Any-hit rate of the full collection: about 4%.

SMILES | INS promoter inh | Measles CPE | Yeast lifespan up | BB579 growth dn | RAM inhibit | Mdm2 ligase inh
COc1ccccc1-c1nnc(Nc2nc3c(OC)cccc3s2)o1 | 0 | 0 | 0 | 0 | 0 | 39.4
COc1cc(-c2nnc(-c3ccncc3)o2)ccc1OCc1ccccc1 | - | 90.7 | 0 | 0 | 0 | 0
O=c1oc2cc(OCc3ccc(F)cc3F)ccc2cc1-c1ccc2ccccc2n1 | - | 0 | 0 | 0 | 0 | 0
Cc1cc(=O)c2cc3nc(-c4cccnc4)oc3c(Br)c2o1 | - | - | - | - | - | 0
O=S(=O)(Nc1ccc(-c2nc3ccccc3o2)cc1)c1ccccc1 | 0 | 0 | 0 | 46 | 0 | 0
CNC(=O)/C(=C\c1ccc([N+](=O)[O-])cc1)NC(C)=O | - | 0 | 0 | 0 | 0 | 0
CCOc1ccc2nc(NCCO)[nH]c2c1 | - | 0 | 0 | 0 | 0 | 0
O=C(NCc1ccc2c(c1)OCO2)c1ccc(C2SCC(=O)N2Cc2ccco2)cc1 (stereo not drawn) | 0 | 0 | 0 | 0 | 0 | 0
CCn1c(=O)c(C(=O)NNS(=O)(=O)c2ccc(Cl)cc2)c(O)c2ccccc21 | - | 0 | 28 | 0 | 0 | 0
CCn1cc([N+](=O)[O-])c(C(=O)Nc2nc3ccc(OC)cc3s2)n1 | 0 | - | - | - | 0 | 0
Cc1ccc(NC(=O)CSc2nnc3ccccn23)cc1S(=O)(=O)N1CCOCC1 | - | - | - | - | 0 | 0
Cc1ccc(N=Nc2ccc(O)c3ncccc23)cc1 | 0 | 0 | 0 | 55 | 0 | 0
Cc1ccc(C)c(N(CC(N)=O)S(C)(=O)=O)c1 | 0 | 49.6 | 0 | 0 | 0 | 0
CCCOC1CCCN(Cc2nc(-c3ccc(C(=O)OC)cc3)no2)C1 (stereo not drawn) | - | - | - | - | - | 0
COc1ccc(S(=O)(=O)N2CCCCCC2)cc1N(C)S(=O)(=O)c1ccccc1 | - | 0 | 0 | 0 | 10 | 0
NC(=O)CN1CCN(C(=O)Nc2ccccc2)CC1 | - | 0 | 0 | 0 | 0 | 0
O=C(N/N=C\c1ccc(F)cc1)c1csnn1 | - | 0 | 0 | 0 | 0 | 0
COc1ccc(-c2cc(C(=O)Nc3nc4c(C)cccc4s3)c3ccccc3n2)cc1OC | 0 | 0 | 0 | 0 | 8.6 | 0
COc1ccccc1NS(=O)(=O)c1cc(NC(=O)CNC(=O)c2ccc(C)s2)ccc1Cl | 0 | 0 | 0 | 0 | 0 | 0
Cc1ccc(CNC(=O)c2ccc(Cn3nc(C)c(Cl)c3C)o2)cc1 | 0 | 0 | 0 | 99 | 0 | 0
COc1ccc(C(=O)Cn2c(C)nc([N+](=O)[O-])c2Br)cc1 | - | - | - | - | - | 0
O=C(N/N=C/c1ccc(O)cc1)c1cccc(N/N=C/c2ccc(O)cc2)c1 | - | - | - | - | - | 0
CC(C)CCSc1nc2[nH]ncc2c(=O)[nH]1 | 0 | - | - | - | 0 | 0
COc1cc(NC(=O)c2ccc(NS(=O)(=O)c3c(C)noc3C)cc2)cc(OC)c1 | - | 0 | 0 | 0 | 11 | 0
COCCCn1c(O)c(/C=C2\N=C(C#N)C(=Nc3ccc(C)cc3)O2)sc1=S | - | - | - | - | - | 0
SMILES | INS promoter inh | Measles CPE | Yeast lifespan up | BB579 growth dn | RAM inhibit | Mdm2 ligase inh
COc1ccc2[nH]c(=O)c(CN(Cc3cccs3)C(=S)Nc3cccc(C)c3)cc2c1 | 0 | 0 | 0 | 0 | 10 | 0
COc1cccc(N(C(=O)Cn2nnc(-c3ccc(C)cc3)n2)C(C(=O)NC(C)(C)C)c2c[nH]c3ccccc23)c1 (stereo not drawn) | 0 | 0 | 45 | 0 | 0 | 0
O=C(O)c1ccccc1NS(=O)(=O)c1ccc2c3c(cccc13)C(=O)N2 | - | 0 | 0 | 0 | 0 | 0
O=C(C1CCC1)N1CCC(c2nc3c(nnn3Cc3c(F)cccc3Cl)c(=O)[nH]2)CC1 | - | 40.9 | 0 | 0 | 0 | 0
CCOc1ccc(NC(=O)C23CC4CC(C2)CC(c2ccccc2)(C4)C3)cc1 | 0 | 0 | 0 | 0 | 8.6 | 0
Cc1ccc(NC(=O)CSc2ccccn2)cc1S(=O)(=O)N1CCOCC1 | 74 | - | - | - | 0 | 0
O=[N+]([O-])c1cc(S(=O)(=O)C(F)(F)F)ccc1Sc1nc2ccccc2[nH]1 | 0 | 0 | 39 | 0 | 0 | 0
Cc1cccc(/C=C/C(=O)c2cc(Br)ccc(=O)c2O)c1 | 0 | 0 | 0 | 95 | 0 | 0
COc1ccccc1NC(=O)CSc1nnc(-c2ccco2)n1Cc1ccco1 | 0 | 0 | 0 | 0 | 0 | 0
Cc1cc(OCC(=O)OCC(=O)Nc2cc(C(F)(F)F)ccc2N2CCOCC2)ccc1Cl | 0 | 0 | 0 | 0 | 9.1 | 0
CCC(C)C(=O)Nc1nnc(SCC(=O)NC(C)(C)C)s1 (stereo not drawn) | 0 | - | - | - | 0 | 0
c1ccc(-c2nc(-c3ccncc3)no2)cc1 | ? | 0 | 0 | 0 | 0 | 0
Cn1cc(C(=O)N2CCc3ccccc32)cn1 | 0 | 0 | 0 | 0 | 0 | 0
COc1cc(C(=O)NCc2ccc(-c3nc4ccccc4s3)cc2)cc(OC)c1OC | 0 | 0 | 0 | 0 | 0 | 0
CC(C)C(=O)N(c1ccc2oc(=O)sc2c1)S(=O)(=O)c1ccccc1 | 0 | 0 | 0 | 0 | 11.1 | 0
COc1ccccc1C(=O)NCc1ccc(-c2nc3ccccc3s2)cc1 | - | 0 | 0 | 0 | 9.1 | 0
COC(Cn1cc(C)c(=O)[nH]c1=O)OC | 0 | - | - | - | 0 | 42.1
Cc1ccc(C)[n+](CC(=O)c2ccc(-c3ccccc3)cc2)c1 | 0 | - | - | - | 0 | 0
C#CCOCCOCCOCCNc1nc(N2CCN(C(=O)C([C@@H](C)CC)n3cc(C(N)CO)nn3)CC2)nc(N2CCN(C(=O)[C@H](CCC(=O)O)n3cc(C(N)[C@H](C)CC)nn3)CC2)n1 (stereo partly drawn) | - | - | - | - | - | 0
O=C(Nc1ccc([N+](=O)[O-])cc1)Nc1nc(-c2ccc(Cl)s2)cs1 | 78 | 0 | 0 | 0 | 0 | 0
CC(=O)Nc1c(S(=O)(=O)c2ccccc2)c2nc3ccccc3nc2n1Cc1ccccc1 | 0 | 0 | 0 | 0 | 0 | 0
CCCCCCCC#Cc1ccccc1/C=N/S(=O)c1ccc(C)cc1 (stereo not drawn) | 0 | 0 | 36.2 | 0 | 0 | -
CCOC(=O)NC1(C(F)(F)F)C(=O)NC(C)=C1C(=O)OC (stereo not drawn) | 0 | 0 | 0 | 0 | 0 | 0
COc1ccc(N2C(=O)N(Cc3cccc(F)c3)c3ccccc3S2(=O)=O)cc1 | 0 | - | - | - | 8.8 | 0
CCN(CC)c1ccc(CNCc2cccs2)cc1 | - | - | - | - | 0 | 0
SMILES | INS promoter inh | Measles CPE | Yeast lifespan up | BB579 growth dn | RAM inhibit | Mdm2 ligase inh
CCS(=O)(=O)NCC(c1ccco1)N1CCN(c2ccc(F)cc2)CC1 (stereo not drawn) | 0 | 0 | 0 | 0 | 0 | 0
CC(C)(C)NC(=O)c1ccc2nsnc2c1 | 0 | 0 | 0 | 0 | 0 | 0
CCn1c(SCC(=O)N2CCCC2)nc2c(c1=O)SC(C)C2 (stereo not drawn) | - | 0 | 0 | 0 | 0 | 0
Cc1cc(=O)oc2cc(OCC(=O)OCC(=O)Nc3ccccc3C(C)C)ccc12 | 60 | 0 | 0 | 0 | 0 | 0
Cc1cc2ccccc2nc1SCC(=O)N1c2ccccc2CC1C (stereo not drawn) | 100.0 | 0 | 0 | 0 | 0 | 0
CCOC(=S)SCC(=O)N1CCc2ccccc2C1C1C(=O)CC(C)(C)CC1=O (stereo not drawn) | - | 0 | 36.7 | 0 | 0 | 0
Cc1ccc(/C=C/C(=O)NCc2ccccn2)o1 | 65.5 | 0 | 0 | 0 | 0 | 0
